# Data as given in ChEMBL document CHEMBL1138520, “Molecular and conformational determinants of pituitary adenylate cyclase-activating polypeptide (PACAP) for activation of the PAC1 receptor” (J Med Chem, 2009).
# pEC50, pIC50: −log10 of the molar value. Where a SMILES comes first, the peptide text is derived from it. [ ]: non-standard residue; d: D form. Aad = N[C@@H](CCCC(=O)O)C(=O)O
# What was measured:
# [1] = molecular target: T1, Pituitary adenylate cyclase-activating polypeptide type I receptor (Homo sapiens, UniProt P41586); test: Agonist activity at human recombinant PAC1 receptor expressed in CHO cells assessed as PACAP38-induced calcium mobilization by FLIPR assay; assay type: functional, cell-based
# Procedure, shortened: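 CHO cells stably expressing recombinant human PAC1, plated 24 h before assay, loaded with fluo-4 AM for 60 min at 37 °C in the dark, then rinsed into HBSS for 15 min at 37 °C. EC50 and efficacy came from nonlinear regression; 4-10 independent assays in duplicate.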
# Target sequence in this assay (P41586 whole entry): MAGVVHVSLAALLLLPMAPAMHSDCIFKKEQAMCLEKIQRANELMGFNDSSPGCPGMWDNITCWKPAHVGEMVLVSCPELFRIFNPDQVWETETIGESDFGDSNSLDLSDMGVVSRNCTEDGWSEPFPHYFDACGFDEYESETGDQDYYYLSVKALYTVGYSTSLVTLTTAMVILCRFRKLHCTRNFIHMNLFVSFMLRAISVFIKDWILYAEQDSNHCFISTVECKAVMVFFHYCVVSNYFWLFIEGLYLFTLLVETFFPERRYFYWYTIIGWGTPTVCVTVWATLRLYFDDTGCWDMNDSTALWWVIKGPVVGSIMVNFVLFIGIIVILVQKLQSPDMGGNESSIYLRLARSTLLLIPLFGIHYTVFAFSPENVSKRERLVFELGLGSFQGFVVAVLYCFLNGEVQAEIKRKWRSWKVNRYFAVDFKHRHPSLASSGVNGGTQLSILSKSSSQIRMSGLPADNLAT
# [2] = molecular target: T1, Pituitary adenylate cyclase-activating polypeptide type I receptor; test: Displacement of [125I]Ac-PACAP27 from human recombinant PAC1 receptor expressed in CHO cells by gamma- counter; assay type: cell-based
# Target sequence in this assay (P41586 whole entry): as above
# [3] = molecular target: T1, Pituitary adenylate cyclase-activating polypeptide type I receptor; test: Agonist activity at human recombinant PAC1 receptor expressed in CHO cells assessed as PACAP38-induced calcium mobilization by FLIPR assay relative to PACAP38; assay type: functional, cell-based
# Procedure, shortened: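 CHO cells stably expressing recombinant human PAC1, plated 24 h before assay, loaded with fluo-4 AM for 60 min at 37 °C in the dark, then rinsed into HBSS for 15 min at 37 °C. Peptide was added 18 s into a 150 s read (ex 480/em 525 nm), at final concentrations of 1 × 10-12 to 1 × 10^-5 M. Response was normalised to 1 × 10^-5 M PACAP38 on each plate. EC50 and efficacy came from nonlinear regression; 4-10 independent assays in duplicate.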
# Target sequence in this assay (P41586 21-468 limits assumed): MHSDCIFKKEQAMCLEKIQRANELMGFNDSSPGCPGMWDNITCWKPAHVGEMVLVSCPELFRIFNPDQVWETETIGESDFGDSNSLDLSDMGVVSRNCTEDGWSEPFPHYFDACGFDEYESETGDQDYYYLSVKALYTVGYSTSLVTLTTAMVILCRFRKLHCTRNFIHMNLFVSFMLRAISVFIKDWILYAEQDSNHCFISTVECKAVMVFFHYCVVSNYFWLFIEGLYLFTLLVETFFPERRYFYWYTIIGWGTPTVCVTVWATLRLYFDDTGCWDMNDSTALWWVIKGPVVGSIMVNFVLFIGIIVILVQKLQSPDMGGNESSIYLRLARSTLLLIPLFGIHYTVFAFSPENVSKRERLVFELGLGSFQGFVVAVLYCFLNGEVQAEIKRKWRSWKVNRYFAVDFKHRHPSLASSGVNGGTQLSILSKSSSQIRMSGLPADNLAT
Structure (SMILES),pEC50 [1],pIC50 [2],Emax [3]
CC[C@H](C)[C@H](NC(=O)CNC(=O)[C@H](CC(=O)O)NC(=O)[C@H](CO)NC(=O)[C@H](C)N)C(=O)N[C@@H](Cc1ccccc1)C(=O)N[C@H](C(=O)N[C@@H](CC(=O)O)C(=O)N[C@@H](CO)C(=O)N[C@@H](Cc1ccc(O)cc1)C(=O)N[C@@H](CO)C(=O)N[C@@H](CCCNC(=N)N)C(=O)N[C@@H](Cc1ccc(O)cc1)C(=O)N[C@@H](CCCNC(=N)N)C(=O)N[C@@H](CCCCN)C(=O)N[C@@H](CCC(N)=O)C(=O)N[C@@H](CCSC)C(=O)N[C@@H](C)C(=O)N[C@H](C(=O)N[C@@H](CCCCN)C(=O)N[C@@H](CCCCN)C(=O)N[C@@H](Cc1ccc(O)cc1)C(=O)N[C@@H](CC(C)C)C(=O)N[C@@H](C)C(=O)N[C@@H](C)C(=O)N[C@H](C(=O)N[C@@H](CC(C)C)C(N)=O)C(C)C)C(C)C)[C@@H](C)O,6.76,6.47,70%
CC[C@H](C)[C@H](NC(=O)CNC(=O)[C@H](CCCC(=O)O)NC(=O)[C@H](CO)NC(=O)[C@@H](N)Cc1cnc[nH]1)C(=O)N[C@@H](Cc1ccccc1)C(=O)N[C@H](C(=O)N[C@@H](CC(=O)O)C(=O)N[C@@H](CO)C(=O)N[C@@H](Cc1ccc(O)cc1)C(=O)N[C@@H](CO)C(=O)N[C@@H](CCCNC(=N)N)C(=O)N[C@@H](Cc1ccc(O)cc1)C(=O)N[C@@H](CCCNC(=N)N)C(=O)N[C@@H](CCCCN)C(=O)N[C@@H](CCC(N)=O)C(=O)N[C@@H](CCSC)C(=O)N[C@@H](C)C(=O)N[C@H](C(=O)N[C@@H](CCCCN)C(=O)N[C@@H](CCCCN)C(=O)N[C@@H](Cc1ccc(O)cc1)C(=O)N[C@@H](CC(C)C)C(=O)N[C@@H](C)C(=O)N[C@@H](C)C(=O)N[C@H](C(=O)N[C@@H](CC(C)C)C(=O)NCC(=O)N[C@@H](CCCCN)C(=O)N[C@@H](CCCNC(=N)N)C(=O)N[C@@H](Cc1ccc(O)cc1)C(=O)N[C@@H](CCCCN)C(=O)N[C@@H](CCC(N)=O)C(=O)N[C@@H](CCCNC(=N)N)C(=O)N[C@H](C(=O)N[C@@H](CCCCN)C(=O)N[C@@H](CC(N)=O)C(=O)N[C@@H](CCCCN)C(N)=O)C(C)C)C(C)C)C(C)C)[C@@H](C)O (H-HS[Aad]GIFTDSYSRYRKQMAVKKYLAAVLGKRYKQRVKNK-NH2),7.42,7.90,18.2%
CC[C@H](C)[C@@H](C(=O)N[C@@H](Cc1ccccc1)C(=O)N[C@H](C(=O)N[C@@H](CC(=O)O)C(=O)N[C@@H](CO)C(=O)N[C@@H](Cc1ccc(O)cc1)C(=O)N[C@@H](CO)C(=O)N[C@@H](CCCNC(=N)N)C(=O)N[C@@H](Cc1ccc(O)cc1)C(=O)N[C@@H](CCCNC(=N)N)C(=O)N[C@@H](CCCCN)C(=O)N[C@@H](CCC(N)=O)C(=O)N[C@@H](CCSC)C(=O)N[C@@H](C)C(=O)N[C@H](C(=O)N[C@@H](CCCCN)C(=O)N[C@@H](CCCCN)C(=O)N[C@@H](Cc1ccc(O)cc1)C(=O)N[C@@H](CC(C)C)C(=O)N[C@@H](C)C(=O)N[C@@H](C)C(=O)N[C@H](C(=O)N[C@@H](CC(C)C)C(N)=O)C(C)C)C(C)C)[C@@H](C)O)N(C)C(=O)CNC(=O)[C@H](CC(=O)O)NC(=O)[C@H](CO)NC(=O)[C@@H](N)Cc1cnc[nH]1,5.74,5.75,34.5%
CC[C@H](C)[C@H](NC(=O)CNC(=O)[C@H](CC(=O)O)NC(=O)[C@H](CO)NC(=O)[C@@H](N)Cc1cnc[nH]1)C(=O)N[C@H](Cc1ccccc1)C(=O)N[C@H](C(=O)N[C@@H](CC(=O)O)C(=O)N[C@@H](CO)C(=O)N[C@@H](Cc1ccc(O)cc1)C(=O)N[C@@H](CO)C(=O)N[C@@H](CCCNC(=N)N)C(=O)N[C@@H](Cc1ccc(O)cc1)C(=O)N[C@@H](CCCNC(=N)N)C(=O)N[C@@H](CCCCN)C(=O)N[C@@H](CCC(N)=O)C(=O)N[C@@H](CCSC)C(=O)N[C@@H](C)C(=O)N[C@H](C(=O)N[C@@H](CCCCN)C(=O)N[C@@H](CCCCN)C(=O)N[C@@H](Cc1ccc(O)cc1)C(=O)N[C@@H](CC(C)C)C(=O)N[C@@H](C)C(=O)N[C@@H](C)C(=O)N[C@H](C(=O)N[C@@H](CC(C)C)C(=O)NCC(=O)N[C@@H](CCCCN)C(=O)N[C@@H](CCCNC(=N)N)C(=O)N[C@@H](Cc1ccc(O)cc1)C(=O)N[C@@H](CCCCN)C(=O)N[C@@H](CCC(N)=O)C(=O)N[C@@H](CCCNC(=N)N)C(=O)N[C@H](C(=O)N[C@@H](CCCCN)C(=O)N[C@@H](CC(N)=O)C(=O)N[C@@H](CCCCN)C(N)=O)C(C)C)C(C)C)C(C)C)[C@@H](C)O,5.74,6.02,93.2%
CC[C@H](C)[C@H](NC(=O)CNC(=O)[C@H](CC(=O)O)NC(=O)[C@H](CO)NC(=O)[C@@H](N)Cc1cnc[nH]1)C(=O)N[C@@H](Cc1cccc2ccccc12)C(=O)N[C@H](C(=O)N[C@@H](CC(=O)O)C(=O)N[C@@H](CO)C(=O)N[C@@H](Cc1ccc(O)cc1)C(=O)N[C@@H](CO)C(=O)N[C@@H](CCCNC(=N)N)C(=O)N[C@@H](Cc1ccc(O)cc1)C(=O)N[C@@H](CCCNC(=N)N)C(=O)N[C@@H](CCCCN)C(=O)N[C@@H](CCC(N)=O)C(=O)N[C@@H](CCSC)C(=O)N[C@@H](C)C(=O)N[C@H](C(=O)N[C@@H](CCCCN)C(=O)N[C@@H](CCCCN)C(=O)N[C@@H](Cc1ccc(O)cc1)C(=O)N[C@@H](CC(C)C)C(=O)N[C@@H](C)C(=O)N[C@@H](C)C(=O)N[C@H](C(=O)N[C@@H](CC(C)C)C(N)=O)C(C)C)C(C)C)[C@@H](C)O,9.15,8.19,110%
CC[C@H](C)[C@H](NC(=O)[C@H](C)NC(=O)[C@H](CC(=O)O)NC(=O)[C@H](CO)NC(=O)[C@@H](N)Cc1cnc[nH]1)C(=O)N[C@@H](Cc1ccccc1)C(=O)N[C@H](C(=O)N[C@@H](CC(=O)O)C(=O)N[C@@H](CO)C(=O)N[C@@H](Cc1ccc(O)cc1)C(=O)N[C@@H](CO)C(=O)N[C@@H](CCCNC(=N)N)C(=O)N[C@@H](Cc1ccc(O)cc1)C(=O)N[C@@H](CCCNC(=N)N)C(=O)N[C@@H](CCCCN)C(=O)N[C@@H](CCC(N)=O)C(=O)N[C@@H](CCSC)C(=O)N[C@@H](C)C(=O)N[C@H](C(=O)N[C@@H](CCCCN)C(=O)N[C@@H](CCCCN)C(=O)N[C@@H](Cc1ccc(O)cc1)C(=O)N[C@@H](CC(C)C)C(=O)N[C@@H](C)C(=O)N[C@@H](C)C(=O)N[C@H](C(=O)N[C@@H](CC(C)C)C(=O)NCC(=O)N[C@@H](CCCCN)C(=O)N[C@@H](CCCNC(=N)N)C(=O)N[C@@H](Cc1ccc(O)cc1)C(=O)N[C@@H](CCCCN)C(=O)N[C@@H](CCC(N)=O)C(=O)N[C@@H](CCCNC(=N)N)C(=O)N[C@H](C(=O)N[C@@H](CCCCN)C(=O)N[C@@H](CC(N)=O)C(=O)N[C@@H](CCCCN)C(N)=O)C(C)C)C(C)C)C(C)C)[C@@H](C)O (H-HSDAIFTDSYSRYRKQMAVKKYLAAVLGKRYKQRVKNK-NH2),8.13,8.01,90.2%

# More lines, now with the values ahead:
pEC50 [1],pIC50 [2],Emax [3],Structure (SMILES)
6.27,6.22,18.4%,CC[C@H](C)[C@H](NC(=O)CNC(=O)[C@H](C)NC(=O)[C@H](CO)NC(=O)[C@@H](N)Cc1cnc[nH]1)C(=O)N[C@@H](Cc1ccccc1)C(=O)N[C@H](C(=O)N[C@@H](CC(=O)O)C(=O)N[C@@H](CO)C(=O)N[C@@H](Cc1ccc(O)cc1)C(=O)N[C@@H](CO)C(=O)N[C@@H](CCCNC(=N)N)C(=O)N[C@@H](Cc1ccc(O)cc1)C(=O)N[C@@H](CCCNC(=N)N)C(=O)N[C@@H](CCCCN)C(=O)N[C@@H](CCC(N)=O)C(=O)N[C@@H](CCSC)C(=O)N[C@@H](C)C(=O)N[C@H](C(=O)N[C@@H](CCCCN)C(=O)N[C@@H](CCCCN)C(=O)N[C@@H](Cc1ccc(O)cc1)C(=O)N[C@@H](CC(C)C)C(=O)N[C@@H](C)C(=O)N[C@@H](C)C(=O)N[C@H](C(=O)N[C@@H](CC(C)C)C(N)=O)C(C)C)C(C)C)[C@@H](C)O
6.38,7.60,89.2%,CC[C@H](C)[C@H](NC(=O)CNC(=O)[C@H](CC(=O)O)N(C)C(=O)[C@H](CO)NC(=O)[C@@H](N)Cc1cnc[nH]1)C(=O)N[C@@H](Cc1ccccc1)C(=O)N[C@H](C(=O)N[C@@H](CC(=O)O)C(=O)N[C@@H](CO)C(=O)N[C@@H](Cc1ccc(O)cc1)C(=O)N[C@@H](CO)C(=O)N[C@@H](CCCNC(=N)N)C(=O)N[C@@H](Cc1ccc(O)cc1)C(=O)N[C@@H](CCCNC(=N)N)C(=O)N[C@@H](CCCCN)C(=O)N[C@@H](CCC(N)=O)C(=O)N[C@@H](CCSC)C(=O)N[C@@H](C)C(=O)N[C@H](C(=O)N[C@@H](CCCCN)C(=O)N[C@@H](CCCCN)C(=O)N[C@@H](Cc1ccc(O)cc1)C(=O)N[C@@H](CC(C)C)C(=O)N[C@@H](C)C(=O)N[C@@H](C)C(=O)N[C@H](C(=O)N[C@@H](CC(C)C)C(N)=O)C(C)C)C(C)C)[C@@H](C)O
6.85,6.55,91.2%,CC[C@H](C)[C@H](NC(=O)CNC(=O)[C@H](CC(N)=O)NC(=O)[C@H](CO)NC(=O)[C@@H](N)Cc1cnc[nH]1)C(=O)N[C@@H](Cc1ccccc1)C(=O)N[C@H](C(=O)N[C@@H](CC(=O)O)C(=O)N[C@@H](CO)C(=O)N[C@@H](Cc1ccc(O)cc1)C(=O)N[C@@H](CO)C(=O)N[C@@H](CCCNC(=N)N)C(=O)N[C@@H](Cc1ccc(O)cc1)C(=O)N[C@@H](CCCNC(=N)N)C(=O)N[C@@H](CCCCN)C(=O)N[C@@H](CCC(N)=O)C(=O)N[C@@H](CCSC)C(=O)N[C@@H](C)C(=O)N[C@H](C(=O)N[C@@H](CCCCN)C(=O)N[C@@H](CCCCN)C(=O)N[C@@H](Cc1ccc(O)cc1)C(=O)N[C@@H](CC(C)C)C(=O)N[C@@H](C)C(=O)N[C@@H](C)C(=O)N[C@H](C(=O)N[C@@H](CC(C)C)C(N)=O)C(C)C)C(C)C)[C@@H](C)O
